Measured values published in ChEMBL document CHEMBL1649384, “Synthesis and antiproliferative activity of novel symmetrical alkylthio- and alkylseleno-imidocarbamates” (Eur J Med Chem, 2011).

How the values were obtained:
[1] = system: MCF7; assay: Cytotoxicity against human MCF7 cells after 72 hrs by MTT assay; type: functional; conditions: MCF7, 72 h
Method in brief: (§1)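 Cells seeded per well: Hep-G2 1×10⁴, HT-29 4×10³, K-562 4×10³, MCF-7 1.2×10⁴, MCF-10A 7×10³, PC-3 2×10³. MCF-10A were grown in supplemented MEBM at 37 °C, 5% CO₂. Five concentrations were tested between 0.01 and 100, with 72 h exposure. Formazan was read by A590. GI₅₀ was taken relative to untreated controls, from at least three independent experiments.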

[2] = system: K562; assay: Cytotoxicity against human K562 cells after 72 hrs by MTT assay; type: functional; conditions: K562, 72 h; for CC50: read-out: LC50 (the source's name); method in brief: as §1
[3] = system: PC-3; assay: Cytotoxicity against human PC3 cells after 72 hrs by MTT assay; type: functional; conditions: PC-3, 72 h; for CC50: read-out: LC50 (the source's name); method in brief: as §1
[4] = system: HT-29; assay: Cytotoxicity against human HT-29 cells after 72 hrs by MTT assay; type: functional; conditions: HT-29, 72 h; for CC50: read-out: LC50 (the source's name); method in brief: as §1
[5] = Cytotoxicity against human MCF10A cells after 72 hrs by MTT assay; type: cell-based, MCF-10A; conditions: for GI50 at 72 h: MCF10A cells; for LC50 / TGI: mcf-10a, 72 h; method in brief: as §1
[6] = system: HepG2; assay: Cytotoxicity against human HepG2 cells after 72 hrs by MTT assay; type: functional; conditions: HepG2, 72 h; for CC50: read-out: LC50 (the source's name); method in brief: as §1
[7] = system: HT-29; assay: Cytotoxicity against human HT-29 cells after 72 hrs by CV method; type: functional; conditions: HT-29, 72 h
Method in brief: (§2)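 Crystal violet check of the MTT data: eight concentrations between 0.01 and 100, with 72 h exposure. Cells were fixed in 4% formaldehyde for at least 20 min, then stained with 0.1% crystal violet for 30 min. GI₅₀ is the concentration halving growth relative to untreated controls.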

[8] = system: PC-3; assay: Cytotoxicity against human PC3 cells after 72 hrs by CV method; type: functional; conditions: PC-3, 72 h; method in brief: as §2

| Compound | GI50 [1] [µM] | LC50 [1] [µM] | TGI [1] [µM] | GI50 [2] [µM] | TGI [2] [µM] | CC50 [2] [µM] | GI50 [3] [µM] | TGI [3] [µM] | CC50 [3] [µM] | GI50 [4] [µM] | TGI [4] [µM] | CC50 [4] [µM] | GI50 at 72 h [5] [µM] | LC50 [5] [µM] | TGI [5] [µM] | GI50 [6] [µM] | TGI [6] [µM] | CC50 [6] [µM] | GI50 [7] [µM] | GI50 [8] [µM] |
| --- | --- | --- | --- | --- | --- | --- | --- | --- | --- | --- | --- | --- | --- | --- | --- | --- | --- | --- | --- | --- |
| CS/C(=N\C(=O)c1ccco1)NC(=O)c1ccco1 | 56.1 | > 100 | > 100 | 64.8 | > 100 | > 100 | 56.2 | > 100 | > 100 | 77.1 | > 100 | > 100 | 8.22 | 85.69 | 46.52 | > 100 | > 100 | > 100 |  |  |
| CS/C(=N\C(=O)c1cccs1)NC(=O)c1cccs1 | 44.5 | > 100 | 89 | 72.6 | > 100 | > 100 | 39 | 98.2 | > 100 | 77.9 | > 100 | > 100 | 19.7 | 90.5 | 55.1 | > 100 | > 100 | > 100 |  |  |
| CS/C(=N\C(=O)c1sccc1Cl)NC(=O)c1sccc1Cl | 10.3 | > 100 | 57.1 | 37 | 78.9 | > 100 | 24.7 | 57.4 | 90.1 | 35.6 | > 100 | > 100 | 0.09 | 64.11 | 23.72 | 65.2 | > 100 | > 100 |  |  |
| CS/C(=N\C(=O)c1csc([N+](=O)[O-])c1)NC(=O)c1csc([N+](=O)[O-])c1 | 44.6 | > 100 | 78.1 | 56.9 | 98.7 | > 100 | 41.5 | 82.5 | > 100 | 51.8 | > 100 | > 100 | 1.55 | 75.14 | 21.35 | 63.4 | > 100 | > 100 |  |  |
| CS/C(=N\C(=O)c1ccno1)NC(=O)c1ccno1 | 77.8 | > 100 | > 100 | > 100 | > 100 | > 100 | 99.2 | > 100 | > 100 | > 100 | > 100 | > 100 | 16.9 | > 100 | > 100 | > 100 | > 100 | > 100 |  |  |
| CS/C(=N\C(=O)c1cc2ccccc2s1)NC(=O)c1cc2ccccc2s1 | 9.51 | 78.5 | 43.4 | 34.7 | 66.6 | 98.6 | 8.58 | 39.4 | 72.5 | 16.8 | 88.2 | 88.2 | 0.02 | 54.56 | 5.6 | 15.8 | 53 | 75.8 |  |  |
| CS/C(=N\C(=O)c1ccc2c(c1)OCO2)NC(=O)c1ccc2c(c1)OCO2 | 24.6 | 94.8 | 59.7 | 68 | > 100 | > 100 | 28.7 | 54.5 | 80.4 | 46.4 | > 100 | > 100 | 1.01 | 9.05 | 5.03 | 61.4 | > 100 | > 100 |  |  |
| CS/C(=N\C(=O)c1cnc2ccccc2c1)NC(=O)c1cnc2ccccc2c1 | 23.9 | > 100 | > 100 | 65.8 | > 100 | > 100 | 76.3 | > 100 | > 100 | > 100 | > 100 | > 100 | 0.5 | 82.19 | 42.17 | 57.6 | > 100 | > 100 |  |  |
| CS/C(=N\C(=O)c1cc(-c2ccccc2)nc2ccccc12)NC(=O)c1cc(-c2ccccc2)nc2ccccc12 | 43.1 | > 100 | 87.7 | 34.4 | > 100 | > 100 | 7.48 | > 100 | > 100 | 23.7 | > 100 | > 100 | 0.04 | 48.81 | 0.54 | 6.24 | 48.1 | > 100 |  |  |
| C[Se]/C(=N\C(=O)c1ccco1)NC(=O)c1ccco1 | 0.03 | > 100 | 88.9 | 8.78 | > 100 | > 100 | 0.36 | 56.7 | > 100 | 5e-05 | > 100 | > 100 | 5.94 | 98.07 | 40.16 | 0.76 | 8.66 | > 100 | 1 | 0.16 |
| C[Se]/C(=N\C(=O)c1sccc1Cl)NC(=O)c1sccc1Cl | 0.3 | > 100 | 31.2 | 4.81 | 28.5 | 90 | 0.97 | 7.03 | > 100 | 0.0049 | > 100 | > 100 | 3.16 | 7.82 | 5.49 | 0.69 | 4.02 | 8.67 | 0.0059 | 0.24 |
| C[Se]/C(=N\C(=O)c1csc([N+](=O)[O-])c1)NC(=O)c1csc([N+](=O)[O-])c1 | 0.00076 | > 100 | 28.1 | 4.98 | > 100 | > 100 | 0.1 | 7.09 | > 100 | 0.00063 | > 100 | > 100 | 1.95 | 7.53 | 4.74 | 0.62 | 1.55 | 10 | 7.1 | 0.11 |
| C[Se]/C(=N\C(=O)c1ccno1)NC(=O)c1ccno1 | 9e-05 | > 100 | 57.5 | 0.87 | 45.6 | > 100 | 0.09 | 39.3 | > 100 | 0.00079 | > 100 | > 100 | 2.89 | 63.94 | 15.41 | 0.51 | 9.35 | > 100 | 4.9 | 0.03 |
| C[Se]/C(=N\C(=O)c1cc(-c2ccccc2)nc2ccccc12)NC(=O)c1cc(-c2ccccc2)nc2ccccc12 | 0.49 | > 100 | 7.52 | 5.8 | 30.6 | 73 | 3.97 | 40.2 | > 100 | 0.46 | 90.7 | 90.7 | 0.71 | 76.9 | 20.05 | 4.54 | 10.1 | 65.4 | 0.85 | 3.72 |
